In ChEMBL document CHEMBL3046780, “Syntheses and herbicidal activity of new triazolopyrimidine-2-sulfonamides as acetohydroxyacid synthase inhibitor” (Bioorg Med Chem, 2010):

Legend:
[1] = tested on: Rumex acetosa; assay: Post-emergence herbicidal activity against Rumex acetosa assessed as growth inhibition at 75 g ai/ha measured 15 days post compound treatment under green house conditions; format: functional; settings: 360 h, read-out: GI
How it was run: (§1)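 Compounds formulated as 100 g/L emulsifiable concentrate (DMF solvent, Tween-80 emulsifier), diluted with water, sprayed post-emergence on pot-grown weeds in clay soil (pH 6.5, 1.6% organic matter). Seeds sown 1-3 cm deep, grown at 15-30 °C. Dicots were treated at the 2-leaf stage and monocots at the 1-leaf stage. Untreated and DMF-treated controls were included. Injury was rated visually 15 days after treatment.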

[2] = tested on: Amaranthus retroflexus; assay: Post-emergence herbicidal activity against Amaranthus retroflexus assessed as growth inhibition at 37.5 g ai/ha measured 15 days post compound treatment under green house conditions; format: functional; settings: 360 h, read-out: GI; how it was run: as §1
[3] = tested on: Galium aparine; assay: Post-emergence herbicidal activity against Galium aparine assessed as growth inhibition at 37.5 g ai/ha measured 15 days post compound treatment under green house conditions; format: functional; settings: 360 h, read-out: GI; how it was run: as §1
[4] = tested on: Cyperus iria; assay: Post-emergence herbicidal activity against Cyperus iria assessed as growth inhibition at 150 g ai/ha measured 15 days post compound treatment under green house conditions; format: functional; settings: 360 h, read-out: GI; how it was run: as §1
[5] = tested on: Cerastium arvense; assay: Post-emergence herbicidal activity against Cerastium arvense assessed as growth inhibition at 75 g ai/ha measured 15 days post compound treatment under green house conditions; format: functional; settings: 360 h, read-out: GI; how it was run: as §1
[6] = tested on: Cyperus iria; assay: Post-emergence herbicidal activity against Cyperus iria assessed as growth inhibition at 75 g ai/ha measured 15 days post compound treatment under green house conditions; format: functional; settings: 360 h, read-out: GI; how it was run: as §1
[7] = tested on: Chenopodium album; assay: Post-emergence herbicidal activity against Chenopodium album assessed as growth inhibition at 37.5 g ai/ha measured 15 days post compound treatment under green house conditions; format: functional; settings: 360 h, read-out: GI; how it was run: as §1
[8] = tested on: Cerastium arvense; assay: Post-emergence herbicidal activity against Cerastium arvense assessed as growth inhibition at 37.5 g ai/ha measured 15 days post compound treatment under green house conditions; format: functional; settings: 360 h, read-out: GI; how it was run: as §1
[9] = tested on: Galium aparine; assay: Post-emergence herbicidal activity against Galium aparine assessed as growth inhibition at 150 g ai/ha measured 15 days post compound treatment under green house conditions; format: functional; settings: 360 h, read-out: GI; how it was run: as §1
[10] = tested on: Chenopodium album; assay: Post-emergence herbicidal activity against Chenopodium album assessed as growth inhibition at 75 g ai/ha measured 15 days post compound treatment under green house conditions; format: functional; settings: 360 h, read-out: GI; how it was run: as §1
[11] = tested on: Echinochloa crus-galli; assay: Post-emergence herbicidal activity against Echinochloa crus-galli (barnyard grass) assessed as growth inhibition at 150 g ai/ha measured 15 days post compound treatment under green house conditions; format: functional; settings: 360 h, read-out: GI; how it was run: as §1
[12] = tested on: Digitaria sanguinalis; assay: Post-emergence herbicidal activity against Digitaria sanguinalis (hairy crabgrass) assessed as growth inhibition at 150 g ai/ha measured 15 days post compound treatment under green house conditions; format: functional; settings: 360 h, read-out: GI; how it was run: as §1
[13] = tested on: Polygonum humifusum; assay: Post-emergence herbicidal activity against Polygonum humifusum assessed as growth inhibition at 37.5 g ai/ha measured 15 days post compound treatment under green house conditions; format: functional; settings: 360 h, read-out: GI; how it was run: as §1
[14] = tested on: Chenopodium album; assay: Post-emergence herbicidal activity against Chenopodium album assessed as growth inhibition at 150 g ai/ha measured 15 days post compound treatment under green house conditions; format: functional; settings: 360 h, read-out: GI; how it was run: as §1
[15] = tested on: Rumex acetosa; assay: Post-emergence herbicidal activity against Rumex acetosa assessed as growth inhibition at 150 g ai/ha measured 15 days post compound treatment under green house conditions; format: functional; settings: 360 h, read-out: GI; how it was run: as §1
[16] = tested on: Polygonum humifusum; assay: Post-emergence herbicidal activity against Polygonum humifusum assessed as growth inhibition at 150 g ai/ha measured 15 days post compound treatment under green house conditions; format: functional; settings: 360 h, read-out: GI; how it was run: as §1
[17] = tested on: Polygonum humifusum; assay: Post-emergence herbicidal activity against Polygonum humifusum assessed as growth inhibition at 75 g ai/ha measured 15 days post compound treatment under green house conditions; format: functional; settings: 360 h, read-out: GI; how it was run: as §1
[18] = tested on: Cyperus iria; assay: Post-emergence herbicidal activity against Cyperus iria assessed as growth inhibition at 37.5 g ai/ha measured 15 days post compound treatment under green house conditions; format: functional; settings: 360 h, read-out: GI; how it was run: as §1
[19] = tested on: Amaranthus retroflexus; assay: Post-emergence herbicidal activity against Amaranthus retroflexus assessed as growth inhibition at 75 g ai/ha measured 15 days post compound treatment under green house conditions; format: functional; settings: 360 h, read-out: GI; how it was run: as §1
[20] = tested on: Amaranthus retroflexus; assay: Post-emergence herbicidal activity against Amaranthus retroflexus assessed as growth inhibition at 150 g ai/ha measured 15 days post compound treatment under green house conditions; format: functional; settings: 360 h, read-out: GI; how it was run: as §1
[21] = target: T1, Acetolactate synthase, chloroplastic (Arabidopsis thaliana, UniProt P17597)
T1 sequence (P17597 whole entry): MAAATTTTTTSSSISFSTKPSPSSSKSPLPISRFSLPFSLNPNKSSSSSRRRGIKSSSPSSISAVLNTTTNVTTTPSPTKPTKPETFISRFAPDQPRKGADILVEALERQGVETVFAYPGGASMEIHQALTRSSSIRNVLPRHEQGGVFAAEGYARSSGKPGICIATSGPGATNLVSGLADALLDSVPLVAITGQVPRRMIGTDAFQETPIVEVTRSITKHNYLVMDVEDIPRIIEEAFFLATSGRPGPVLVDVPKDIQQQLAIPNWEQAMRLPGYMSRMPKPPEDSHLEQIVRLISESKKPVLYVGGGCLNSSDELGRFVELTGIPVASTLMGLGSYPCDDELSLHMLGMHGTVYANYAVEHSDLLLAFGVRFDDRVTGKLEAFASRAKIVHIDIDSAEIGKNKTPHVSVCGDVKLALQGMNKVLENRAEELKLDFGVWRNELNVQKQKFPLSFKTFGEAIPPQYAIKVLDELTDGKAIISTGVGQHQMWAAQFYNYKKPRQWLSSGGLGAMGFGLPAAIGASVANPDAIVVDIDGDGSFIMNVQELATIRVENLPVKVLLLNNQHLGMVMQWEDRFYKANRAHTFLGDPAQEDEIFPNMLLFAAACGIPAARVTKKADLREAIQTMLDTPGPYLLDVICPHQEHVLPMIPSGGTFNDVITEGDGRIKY

[22] = tested on: Eclipta prostrata; assay: Post-emergence herbicidal activity against Eclipta prostrata assessed as growth inhibition at 150 g ai/ha measured 15 days post compound treatment under green house conditions; format: functional; settings: 360 h, read-out: GI; how it was run: as §1
[23] = tested on: Eclipta prostrata; assay: Post-emergence herbicidal activity against Eclipta prostrata assessed as growth inhibition at 75 g ai/ha measured 15 days post compound treatment under green house conditions; format: functional; settings: 360 h, read-out: GI; how it was run: as §1
[24] = tested on: Rumex acetosa; assay: Post-emergence herbicidal activity against Rumex acetosa assessed as growth inhibition at 37.5 g ai/ha measured 15 days post compound treatment under green house conditions; format: functional; settings: 360 h, read-out: GI; how it was run: as §1
[25] = tested on: Poa annua; assay: Post-emergence herbicidal activity against Poa annua assessed as growth inhibition at 150 g ai/ha measured 15 days post compound treatment under green house conditions; format: functional; settings: 360 h, read-out: GI; how it was run: as §1
[26] = tested on: Cerastium arvense; assay: Post-emergence herbicidal activity against Cerastium arvense assessed as growth inhibition at 150 g ai/ha measured 15 days post compound treatment under green house conditions; format: functional; settings: 360 h, read-out: GI; how it was run: as §1
[27] = tested on: Eclipta prostrata; assay: Post-emergence herbicidal activity against Eclipta prostrata assessed as growth inhibition at 37.5 g ai/ha measured 15 days post compound treatment under green house conditions; format: functional; settings: 360 h, read-out: GI; how it was run: as §1
[28] = tested on: Brassica juncea; assay: Post-emergence herbicidal activity against Brassica juncea assessed as growth inhibition at 150 g ai/ha measured 15 days post compound treatment under green house conditions; format: functional; settings: 360 h, read-out: GI; how it was run: as §1
[29] = tested on: Galium aparine; assay: Post-emergence herbicidal activity against Galium aparine assessed as growth inhibition at 75 g ai/ha measured 15 days post compound treatment under green house conditions; format: functional; settings: 360 h, read-out: GI; how it was run: as §1

Row | Compound | inhibition of growth at 75 g/ha [1] | inhibition of growth at 37.5 g/ha [2] | inhibition of growth at 37.5 g/ha [3] | inhibition of growth at 150 g/ha [4] | inhibition of growth at 75 g/ha [5] | inhibition of growth at 75 g/ha [6] | inhibition of growth at 37.5 g/ha [7] | inhibition of growth at 37.5 g/ha [8] | inhibition of growth at 150 g/ha [9] | inhibition of growth at 75 g/ha [10] | inhibition of growth at 150 g/ha [11] | inhibition of growth at 150 g/ha [12] | inhibition of growth at 37.5 g/ha [13] | inhibition of growth at 150 g/ha [14] | inhibition of growth at 150 g/ha [15] | inhibition of growth at 150 g/ha [16] | inhibition of growth at 75 g/ha [17] | inhibition of growth at 37.5 g/ha [18] | inhibition of growth at 75 g/ha [19] | inhibition of growth at 150 g/ha [20] | other results
1 | Cc1ccn2nc(S(=O)(=O)Nc3c(F)cccc3F)nc2n1 | 50% | ≥ 90% | 50% | 50% | ≥ 90% | 50% | 50% | ≥ 90% | ≥ 80% | ≥ 90% | 50% | ≥ 80% | ≥ 80% | ≥ 90% | ≥ 80% | ≥ 90% | ≥ 90% | 50% | ≥ 90% | ≥ 90% | Ki [21]: 0.36 µM; inhibition of growth at 150 g/ha [22]: ≥ 90%; inhibition of growth at 75 g/ha [23]: ≥ 90%; inhibition of growth at 37.5 g/ha [24]: 50%; inhibition of growth at 150 g/ha [25]: 50%; inhibition of growth at 150 g/ha [26]: ≥ 90%; inhibition of growth at 37.5 g/ha [27]: ≥ 90%; inhibition of growth at 150 g/ha [28]: ≥ 90%; inhibition of growth at 75 g/ha [29]: 50%
2 | COc1ccn2nc(S(=O)(=O)Nc3cccc(Cl)c3Cl)nc2n1 | 50% | 50% | 50% | 50% | < 50% | 50% | < 50% | < 50% | 50% | < 50% | < 50% | < 50% | 50% | < 50% | 50% | 50% | 50% | 50% | 50% | ≥ 50% | Ki [21]: 14.8 µM; inhibition of growth at 150 g/ha [22]: ≥ 50%; inhibition of growth at 75 g/ha [23]: 50%; inhibition of growth at 37.5 g/ha [24]: 50%; inhibition of growth at 150 g/ha [25]: < 50%; inhibition of growth at 150 g/ha [26]: < 50%; inhibition of growth at 37.5 g/ha [27]: 50%; inhibition of growth at 150 g/ha [28]: ≥ 80%; inhibition of growth at 75 g/ha [29]: 50%
3 | Cc1nc(C(F)(F)F)cc2nc(S(=O)(=O)Nc3c(Cl)cccc3Cl)nn12 | ≥ 80% | < 50% | 50% | 50% | 50% | 50% | ≥ 80% | < 50% | ≥ 80% | ≥ 80% | < 50% | < 50% | 50% | ≥ 90% | ≥ 80% | ≥ 80% | ≥ 80% | 50% | < 50% | < 50% | Ki [21]: 5.02 µM; inhibition of growth at 150 g/ha [22]: ≥ 90%; inhibition of growth at 75 g/ha [23]: 50%; inhibition of growth at 37.5 g/ha [24]: ≥ 80%; inhibition of growth at 150 g/ha [25]: < 50%; inhibition of growth at 150 g/ha [26]: 50%; inhibition of growth at 37.5 g/ha [27]: 50%; inhibition of growth at 150 g/ha [28]: ≥ 90%; inhibition of growth at 75 g/ha [29]: ≥ 80%
4 | COC(=O)c1cccc(Cl)c1NS(=O)(=O)c1nc2c(Cl)c(C)nc(C)n2n1 | 50% | 50% | ≥ 80% | 50% | 50% | 50% | ≥ 80% | < 50% | ≥ 80% | ≥ 80% | < 50% | < 50% | 50% | ≥ 80% | 50% | 50% | 50% | 50% | 50% | 50% | inhibition of growth at 150 g/ha [22]: ≥ 50%; inhibition of growth at 75 g/ha [23]: 50%; inhibition of growth at 37.5 g/ha [24]: 50%; inhibition of growth at 150 g/ha [25]: < 50%; inhibition of growth at 150 g/ha [26]: 50%; inhibition of growth at 37.5 g/ha [27]: 50%; inhibition of growth at 150 g/ha [28]: ≥ 90%; inhibition of growth at 75 g/ha [29]: ≥ 80%
